Where “and” joins values, the source holds several entries; their conditions need not be identical. Equal values may be shown once. Calls of active or inactive are those of the source.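 Rule for the calls: active = compound with IC50 above 30 µM at both the APJ and CCR6 off-target receptors, and at most 10 µM at CXCR6; inactive = the rest.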
Assays:
Test in all cases: GPCR panel antagonist activity incl. apelin receptor – cell-based, CHO-K1 PathHunter beta-arrestin, luminescence, set 3, selectivity assay for CXCR6 antagonist project, profiling panel (AID 651708)
[1] = biological target: C-X-C chemokine receptor type 6 (Homo sapiens) (UniProt O00574); conditions: antagonist mode
Summary of the method: (§1)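 Material – CHO-K1 PathHunter β-arrestin cell lines for APJ, CCR6 or CXCR6 · Probe or stimulus – APJ 10 nM Apelin-13, CCR6 14 nM CCL20, CXCR6 CXCL16 · Measured by – β-arrestin recruitment luminescence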

[2] = biological target: Apelin receptor (Homo sapiens) (UniProt P35414); conditions: antagonist mode, APJ
Summary of the method: as §1

[3] = biological target: C-C chemokine receptor type 6 (Homo sapiens) (UniProt P51684); conditions: antagonist mode
Summary of the method: as §1

Chain of C-C chemokine receptor type 6 (Homo sapiens) (P51684 whole entry, looked up): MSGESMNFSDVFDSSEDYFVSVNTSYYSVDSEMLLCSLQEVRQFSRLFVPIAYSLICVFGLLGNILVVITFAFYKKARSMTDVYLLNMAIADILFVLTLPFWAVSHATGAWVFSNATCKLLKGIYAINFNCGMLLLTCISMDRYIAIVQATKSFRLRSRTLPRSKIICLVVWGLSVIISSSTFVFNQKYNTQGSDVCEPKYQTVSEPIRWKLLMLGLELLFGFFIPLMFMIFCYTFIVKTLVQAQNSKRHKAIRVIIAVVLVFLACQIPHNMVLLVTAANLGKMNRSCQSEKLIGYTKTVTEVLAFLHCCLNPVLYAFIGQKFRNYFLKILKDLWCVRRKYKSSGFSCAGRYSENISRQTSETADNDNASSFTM
Chain of C-X-C chemokine receptor type 6 (Homo sapiens) (O00574 whole entry, looked up): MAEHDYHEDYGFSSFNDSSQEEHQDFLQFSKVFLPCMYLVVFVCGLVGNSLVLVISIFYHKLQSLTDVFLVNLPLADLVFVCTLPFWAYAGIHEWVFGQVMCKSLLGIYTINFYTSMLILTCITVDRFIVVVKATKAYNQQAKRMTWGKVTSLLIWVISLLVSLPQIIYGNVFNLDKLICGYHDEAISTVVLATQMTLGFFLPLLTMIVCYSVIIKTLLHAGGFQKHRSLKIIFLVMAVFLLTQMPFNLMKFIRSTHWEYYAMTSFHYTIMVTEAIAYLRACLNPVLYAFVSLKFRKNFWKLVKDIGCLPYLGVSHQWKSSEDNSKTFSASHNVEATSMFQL
Chain of Apelin receptor (Homo sapiens) (P35414 whole entry, looked up): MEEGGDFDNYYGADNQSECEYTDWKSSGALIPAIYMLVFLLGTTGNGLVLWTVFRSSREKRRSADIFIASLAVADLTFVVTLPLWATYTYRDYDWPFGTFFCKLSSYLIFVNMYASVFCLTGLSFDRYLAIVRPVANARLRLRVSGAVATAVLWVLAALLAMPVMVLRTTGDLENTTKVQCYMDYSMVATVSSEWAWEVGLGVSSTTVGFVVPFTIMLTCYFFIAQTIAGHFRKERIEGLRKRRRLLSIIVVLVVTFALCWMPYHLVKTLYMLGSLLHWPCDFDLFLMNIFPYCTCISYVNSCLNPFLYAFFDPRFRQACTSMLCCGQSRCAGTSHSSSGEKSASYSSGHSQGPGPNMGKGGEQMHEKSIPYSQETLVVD

IC50 ([1]; CXCR6, mean of runs) | IC50 ([1]; CXCR6, run 1) | IC50 ([1]; CXCR6, run 2) | IC50 ([2]; mean of runs) | IC50 ([2]; run 1) | IC50 ([2]; run 2) | IC50 ([3]; CCR6, mean of runs) | IC50 ([3]; CCR6, run 1) | IC50 ([3]; CCR6, run 2) | SMILES
> 79 µM (inactive) | > 79 µM | > 79 µM | > 79 µM (inactive) | > 79 µM | > 79 µM | > 79 µM (inactive) | > 79 µM | > 79 µM | COc1ccc(C(=O)NC2CC3CCCC(C2)N3CC(=O)Nc2ccc(C)cc2)cc1OC (configuration not stated)
1.46 µM | 1.27 µM | 1.65 µM |  | > 79 µM | 52.7 µM | > 79 µM (inactive) | > 79 µM | > 79 µM | COc1cc(C(=O)NC2CC3CCCC(C2)N3CC(=O)Nc2ccc(Cl)cc2)cc(OC)c1OC (configuration not stated)
> 79 µM (inactive) | > 79 µM | > 79 µM | > 79 µM (inactive) | > 79 µM | > 79 µM | > 79 µM (inactive) | > 79 µM | > 79 µM | COc1ccc(C(=O)NC2CC3CCCC(C2)N3CC(=O)Nc2ccc(F)cc2)cc1 (configuration not stated)
> 79 µM (inactive) | > 79 µM | > 79 µM | > 79 µM (inactive) | > 79 µM | > 79 µM | > 79 µM (inactive) | > 79 µM | > 79 µM | COc1ccc(C(=O)NC2CC3CCCC(C2)N3CC(=O)Nc2ccc(C)cc2)cc1 (configuration not stated)
> 79 µM (inactive) | > 79 µM | > 79 µM | > 79 µM (inactive) | > 79 µM | > 79 µM | > 79 µM (inactive) | > 79 µM | > 79 µM | COc1cc(OC)cc(C(=O)NC2CC3CCCC(C2)N3CC(=O)Nc2ccc(F)cc2)c1 (configuration not stated)
0.338 µM | 0.191 µM | 0.484 µM |  | > 79 µM | 0.818 µM | > 79 µM (inactive) | > 79 µM | > 79 µM | COc1cc(C(=O)NC2CC3CCCC(C2)N3CC(=O)Nc2ccccc2Cl)cc(OC)c1OC (configuration not stated)
> 79 µM (inactive) | > 79 µM | > 79 µM | > 79 µM (inactive) | > 79 µM | > 79 µM | > 79 µM (inactive) | > 79 µM | > 79 µM | COc1ccc(NC(=O)CN2C3CCCC2CC(NC(=O)c2ccc4c(c2)OCO4)C3)cc1 (configuration not stated)
> 79 µM (inactive) | > 79 µM | > 79 µM |  | > 79 µM | 11.2 µM | > 79 µM (inactive) | > 79 µM | > 79 µM | COc1cc(OC)cc(C(=O)NC2CC3CCCC(C2)N3CC(=O)Nc2ccccc2)c1 (configuration not stated)
> 79 µM (inactive) | > 79 µM | > 79 µM | > 79 µM (inactive) | > 79 µM | > 79 µM | > 79 µM (inactive) | > 79 µM | > 79 µM | COc1ccc(C(=O)NC2CC3CCCC(C2)N3CC(=O)Nc2ccc(Cl)cc2)cc1 (configuration not stated)
5.69 µM | 5.37 µM | 6 µM | > 79 µM (inactive) | > 79 µM | > 79 µM | > 79 µM (inactive) | > 79 µM | > 79 µM | COc1cc(C(=O)NC2CC3CCCC(C2)N3CC(=O)Nc2ccc(C)cc2)cc(OC)c1OC (configuration not stated)
> 79 µM (inactive) | > 79 µM | > 79 µM |  | > 79 µM | 4.23 µM | > 79 µM (inactive) | > 79 µM | > 79 µM | COc1ccc(NC(=O)CN2C3CCCC2CC(NC(=O)c2ccc(OC)cc2)C3)cc1 (configuration not stated)
> 79 µM (inactive) | > 79 µM | > 79 µM |  | > 79 µM | 1.18 µM | > 79 µM (inactive) | > 79 µM | > 79 µM | COc1cccc(C(=O)NC2CC3CCCC(C2)N3CC(=O)Nc2ccc(C)cc2)c1 (configuration not stated)
> 79 µM (inactive) | > 79 µM | > 79 µM | > 79 µM (inactive) | > 79 µM | > 79 µM | > 79 µM (inactive) | > 79 µM | > 79 µM | O=C(CN1C2CCCC1CC(NC(=O)c1ccccc1)C2)Nc1ccccc1 (configuration not stated)
> 79 µM (inactive) | > 79 µM | > 79 µM | > 79 µM (inactive) | > 79 µM | > 79 µM | > 79 µM (inactive) | > 79 µM | > 79 µM | O=C(CN1C2CCCC1CC(NC(=O)c1ccc3c(c1)OCO3)C2)Nc1ccc(F)cc1 (configuration not stated)
> 79 µM (inactive) | > 79 µM | > 79 µM | > 79 µM (inactive) | > 79 µM | > 79 µM | > 79 µM (inactive) | > 79 µM | > 79 µM | COc1cccc(C(=O)NC2CC3CCCC(C2)N3CC(=O)Nc2ccc(Cl)cc2)c1 (configuration not stated)
> 79 µM (inactive) | > 79 µM | > 79 µM |  | > 79 µM | 0.307 µM | > 79 µM (inactive) | > 79 µM | > 79 µM | COc1ccc(NC(=O)CN2C3CCCC2CC(NC(=O)c2ccc(OC)c(OC)c2)C3)cc1 (configuration not stated)
> 79 µM (inactive) | > 79 µM | > 79 µM | > 79 µM (inactive) | > 79 µM | > 79 µM | > 79 µM (inactive) | > 79 µM | > 79 µM | COc1ccc(C(=O)NC2CC3CCCC(C2)N3CC(=O)Nc2ccccc2)cc1 (configuration not stated)
> 79 µM (inactive) | > 79 µM | > 79 µM | > 79 µM (inactive) | > 79 µM | > 79 µM | > 79 µM (inactive) | > 79 µM | > 79 µM | COc1ccc(NC(=O)CN2C3CCCC2CC(NC(=O)c2cc(OC)cc(OC)c2)C3)cc1 (configuration not stated)
> 79 µM (inactive) | > 79 µM | > 79 µM | > 79 µM (inactive) | > 79 µM | > 79 µM | > 79 µM (inactive) | > 79 µM | > 79 µM | O=C(CN1C2CCCC1CC(NC(=O)c1ccc3c(c1)OCO3)C2)Nc1ccccc1 (configuration not stated)
4.78 µM and 4.75 µM | 4.48 µM and 4.08 µM | 5.09 µM and 5.43 µM | > 79 µM (inactive) | > 79 µM | > 79 µM | > 79 µM (inactive) | > 79 µM | > 79 µM | COc1cc(C(=O)NC2CC3CCCC(C2)N3CC(=O)Nc2ccccc2)cc(OC)c1OC (configuration not stated)
> 79 µM (inactive) | > 79 µM | > 79 µM | > 79 µM (inactive) | > 79 µM | > 79 µM | > 79 µM (inactive) | > 79 µM | > 79 µM | COc1ccc(NC(=O)CN2C3CCCC2CC(NC(=O)c2cccc(OC)c2)C3)cc1 (configuration not stated)
> 79 µM (inactive) | > 79 µM | > 79 µM | > 79 µM (inactive) | > 79 µM | > 79 µM | > 79 µM (inactive) | > 79 µM | > 79 µM | COc1cc(OC)cc(C(=O)NC2CC3CCCC(C2)N3CC(=O)Nc2ccc(Cl)cc2)c1 (configuration not stated)
